Laboratory results from ChEMBL document CHEMBL1124662, “Antiinflammatory activity of a series of substituted 2,3-dihydro-6-hydroxypyrimido[2,1-f]purine-4,8(1H,9H)-diones” (J Med Chem, 1989).
“And” between values parts separate entries of the source, which are not always exact repeats. Equal entries are not always repeated.

What was measured:
Rattus norvegicus [1] = experiment: Antiinflammatory activity against reverse passive Arthus reaction-synovitis in rat at dose of 50 mg/kg per orally.; type: functional; conditions: po
How it was run: (§1)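 Lewis rats dosed orally with drug or placebo 1 h before iv bovine serum albumin in saline, then 0.54 mg rabbit anti-BSA antibody intraarticular in one knee, saline in the other, under light anesthesia. Second oral dose at 3 h; the dose used is the total given before and after induction.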

Rattus norvegicus [2] = experiment: Prophylactic antiinflammatory activity against adjuvant arthritic rat at dose of 25 mg/kg in noninjected 1 degree paw.; type: functional
How it was run: (§2)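 Heat-killed Mycobacterium tuberculosis ground and homogenized in paraffin oil (6 mg/mL); 0.1 mL injected into left hind paw. Drug dosed 1 h before challenge, then daily for 21 consecutive days; controls received methylcellulose. Both hind paw volumes measured by plethysmograph immediately and on day 21; % inhibition of Δ paw volume.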

Rattus norvegicus [3] = experiment: Prophylactic antiinflammatory activity against adjuvant arthritic rat at dose of 25 mg/kg in noninjected 2 degree paw.; type: functional; how it was run: as §2
Rattus norvegicus [4] = experiment: Prophylactic antiinflammatory activity against adjuvant arthritic rat at dose of 50 mg/kg in noninjected 2 degree paw.; type: functional; how it was run: as §2
Rattus norvegicus [5] = experiment: Prophylactic antiinflammatory activity against adjuvant arthritic rat at dose of 50 mg/kg in noninjected 1 degree paw.; type: functional; how it was run: as §2
Rattus norvegicus [6] = experiment: Prophylactic anti-inflammatory activity in adjuvant arthritic rat at 12.5 mg/kg in noninjected 1 degree paw; type: functional; how it was run: as §2
Rattus norvegicus [7] = experiment: Prophylactic anti-inflammatory activity in adjuvant arthritic rat at 12.5 mg/kg in noninjected 2 degree paw; type: functional; how it was run: as §2
Rattus norvegicus [8] = experiment: Prophylactic anti-inflammatory activity in adjuvant arthritic rat at 6.25 mg/kg in noninjected 2 degree paw; type: functional; how it was run: as §2
Rattus norvegicus [9] = experiment: Prophylactic oral administration in adjuvant arthritic rat model at 25 mg/kg in noninjected 2 degree paw; type: functional; how it was run: as §2
[10] = Therapeutic oral administration in adjuvant arthritic rat model at 25 mg/kg in noninjected 2 degree paw; type: ADME, organism-based; set-up: dose 25 mg/kg, route oral
How it was run: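 Adjuvant arthritis (heat-killed M. tuberculosis in paraffin oil, 6 mg/mL, 0.1 mL into left hind paw) left to develop 7 days before first oral dose; treatment continued 35 days. Controls given methylcellulose; hind paw volumes measured by plethysmograph as Δ paw volume; % inhibition.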

Rattus norvegicus [11] = experiment: Prophylactic anti-inflammatory activity in adjuvant arthritic rat at 6.25 mg/kg in noninjected 1 degree paw; type: functional; how it was run: as §2
Rattus norvegicus [12] = experiment: Prophylactic anti-inflammatory activity in adjuvant arthritic rat at 25 mg/kg in noninjected 1 degree paw; type: functional; how it was run: as §2
Rattus norvegicus [13] = experiment: Anti-inflammatory activity against reverse passive […] reaction-synovitis in rat at 50 mg/kg oral dose; type: functional; how it was run: as §1
Rattus norvegicus [14] = experiment: Prophylactic anti-inflammatory activity in adjuvant arthritic rat at 9 mg/kg in noninjected 1 degree paw; type: functional; how it was run: as §2
Rattus norvegicus [15] = experiment: Prophylactic anti-inflammatory activity in adjuvant arthritic rat at 27 mg/kg in noninjected 2 degree paw; type: functional; how it was run: as §2
Rattus norvegicus [16] = experiment: Anti-inflammatory activity against reverse passive […] reaction-synovitis in rat at 100 mg/kg oral dose; type: functional; how it was run: as §1
Rattus norvegicus [17] = experiment: Prophylactic anti-inflammatory activity in adjuvant arthritic rat at 3 mg/kg in noninjected 1 degree paw; type: functional; how it was run: as §2
Rattus norvegicus [18] = experiment: Prophylactic anti-inflammatory activity in adjuvant arthritic rat at 27 mg/kg in noninjected 1 degree paw; type: functional; how it was run: as §2
[19] = Inhibition of guinea pig Phosphodiesterase; set-up: species or system Cavia porcellus
Rattus norvegicus [20] = experiment: Prophylactic anti-inflammatory activity in adjuvant arthritic rat at 3 mg/kg in noninjected 2 degree paw; type: functional; how it was run: as §2
Cyclooxygenase = molecular target: T1, Cyclooxygenase (Rattus norvegicus, UniProt P35355+Q63921); experiment: Inhibitory activity against Prostaglandin G/H synthase in an in vitro rat neutrophil assay; type: protein assay
T1 sequence (P35355 whole entry): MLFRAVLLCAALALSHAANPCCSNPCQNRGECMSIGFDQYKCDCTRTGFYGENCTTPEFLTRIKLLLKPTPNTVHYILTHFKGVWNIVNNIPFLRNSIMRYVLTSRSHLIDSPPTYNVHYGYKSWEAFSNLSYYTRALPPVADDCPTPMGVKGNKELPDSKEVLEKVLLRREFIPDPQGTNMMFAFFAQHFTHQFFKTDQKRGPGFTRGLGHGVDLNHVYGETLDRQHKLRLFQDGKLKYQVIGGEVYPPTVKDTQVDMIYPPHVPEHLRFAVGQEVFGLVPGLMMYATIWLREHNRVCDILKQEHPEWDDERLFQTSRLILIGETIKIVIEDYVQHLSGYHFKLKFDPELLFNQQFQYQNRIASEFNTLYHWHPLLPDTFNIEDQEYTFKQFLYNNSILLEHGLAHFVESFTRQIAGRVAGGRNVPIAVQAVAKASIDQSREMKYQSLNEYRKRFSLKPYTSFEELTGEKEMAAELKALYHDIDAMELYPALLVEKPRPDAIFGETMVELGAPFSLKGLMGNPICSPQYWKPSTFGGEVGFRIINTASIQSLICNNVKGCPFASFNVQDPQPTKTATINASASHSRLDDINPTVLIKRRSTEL
T1 sequence (Q63921 whole entry): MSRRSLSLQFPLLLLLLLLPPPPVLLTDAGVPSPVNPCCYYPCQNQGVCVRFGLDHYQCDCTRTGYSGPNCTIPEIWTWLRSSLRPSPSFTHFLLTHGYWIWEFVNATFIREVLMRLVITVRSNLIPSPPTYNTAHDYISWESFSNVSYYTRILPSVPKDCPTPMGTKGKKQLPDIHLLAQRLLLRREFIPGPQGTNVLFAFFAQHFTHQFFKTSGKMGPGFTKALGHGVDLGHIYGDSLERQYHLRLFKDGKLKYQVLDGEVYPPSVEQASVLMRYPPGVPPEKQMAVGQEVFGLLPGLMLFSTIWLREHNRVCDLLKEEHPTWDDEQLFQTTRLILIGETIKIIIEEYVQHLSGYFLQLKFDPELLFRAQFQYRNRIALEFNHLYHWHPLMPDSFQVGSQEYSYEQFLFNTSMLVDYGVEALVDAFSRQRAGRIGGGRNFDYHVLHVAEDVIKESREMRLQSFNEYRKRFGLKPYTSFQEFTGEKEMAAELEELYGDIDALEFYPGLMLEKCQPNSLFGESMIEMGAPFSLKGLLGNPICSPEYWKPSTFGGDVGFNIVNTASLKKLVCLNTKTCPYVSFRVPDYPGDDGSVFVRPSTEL

Rattus norvegicus [21] = experiment: Prophylactic oral administration in adjuvant arthritic rat model at 27 mg/kg in noninjected 2 degree paw; type: functional; how it was run: as §2
Rattus norvegicus [22] = experiment: Prophylactic anti-inflammatory activity in adjuvant arthritic rat at 9 mg/kg in noninjected 2 degree paw; type: functional; how it was run: as §2
Rattus norvegicus [23] = experiment: Prophylactic anti-inflammatory activity in adjuvant arthritic rat at 50 mg/kg in noninjected 1 degree paw; type: functional; how it was run: as §2
Rattus norvegicus [24] = experiment: Prophylactic anti-inflammatory activity in adjuvant arthritic rat at 25 mg/kg in noninjected 2 degree paw; type: functional; how it was run: as §2
Rattus norvegicus [25] = experiment: Prophylactic anti-inflammatory activity adjuvant arthritic rat at 50 mg/kg in noninjected 2 degree paw; type: functional; how it was run: as §2
Rattus norvegicus [26] = experiment: Prophylactic anti-inflammatory activity in adjuvant arthritic rat at 45 mg/kg in noninjected 1 degree paw; type: functional; how it was run: as §2
Rattus norvegicus [27] = experiment: Prophylactic anti-inflammatory activity in adjuvant arthritic rat at 45 mg/kg in noninjected 2 degree paw; type: functional; how it was run: as §2

SMILES | inhibition in vivo at 50 mg/kg (Rattus norvegicus [1]) | inhibition in vivo at 25 mg/kg (Rattus norvegicus [2]) | inhibition in vivo at 25 mg/kg (Rattus norvegicus [3]) | inhibition in vivo at 50 mg/kg (Rattus norvegicus [4]) | inhibition in vivo at 50 mg/kg (Rattus norvegicus [5]) | inhibition in vivo at 12.5 mg/kg (Rattus norvegicus [6]) | also measured
CCCc1c(O)n(Cc2ccc(F)cc2)c2nc3c(n2c1=O)C(=O)N(C)CN3C | 0% | 0% | 56% |  |  |  | 
CN1CN(C)c2nc3n(Cc4ccccc4)c(O)c(Sc4ccccc4)c(=O)n3c2C1=O |  |  |  | 23% | 15% |  | 
Cc1c(O)n(Cc2ccccc2)c2nc3c(n2c1=O)C(=O)N(C)CN3C | 0% | 0% | 22% | 69% | 46% | 0% | inhibition in vivo at 12.5 mg/kg (Rattus norvegicus [7]): 36%
C/C=C/Cc1c(O)n(Cc2ccccc2)c2nc3c(n2c1=O)C(=O)N(C)CN3C | 0% | 24% | 40% | 71% | 44% | 20% | 
C/C(=C/Cc1c(O)n(Cc2ccccc2)c2nc3c(n2c1=O)C(=O)N(C)CN3C)C(F)(F)F | 25% | 45% | 74% |  |  | 47% | inhibition in vivo at 6.25 mg/kg (Rattus norvegicus [8]): 60%; ED50 (Rattus norvegicus [9]): 8.8 mg/kg; ED50 [10]: 4 mg/kg; inhibition in vivo at 12.5 mg/kg (Rattus norvegicus [7]): 64%; inhibition in vivo at 6.25 mg/kg (Rattus norvegicus [11]): 33%
CCCc1c(O)n(Cc2ccccc2)c2nc3c(n2c1=O)C(=O)N(C)CN3C | 45% | 24% | 65% | 70% | 38% | 16% | inhibition in vivo at 12.5 mg/kg (Rattus norvegicus [7]): 38%
CC(C)=CCc1c(O)n(Cc2ccc(F)cc2)c2nc3c(n2c1=O)C(=O)N(C)CN3C | 18% |  | 49% |  |  |  | inhibition in vivo at 25 mg/kg (Rattus norvegicus [12]): 24%; ED50 [10]: 7.6 mg/kg
CN1CN(C)c2nc3n(Cc4ccccc4)c(O)c(CCO)c(=O)n3c2C1=O | 8% |  |  |  |  |  | 
CCCc1c(O)n(Cc2cccs2)c2nc3c(n2c1=O)C(=O)N(C)CN3C |  | 20% | 51% |  |  | 20% | inhibition in vivo at 12.5 mg/kg (Rattus norvegicus [7]): 13%
CSc1c(O)n(Cc2ccccc2)c2nc3c(n2c1=O)C(=O)N(C)CN3C | 10% |  |  | 61% | 33% |  | 
CN(C)/C=c1\c(=O)n(Cc2ccccc2)c2nc3c(n2c1=O)C(=O)N(C)CN3C | 27% |  |  |  |  |  | 
CN1CN(C)c2nc3n(Cc4ccccc4)c(O)c(Cc4ccccc4)c(=O)n3c2C1=O | 5% | 34% | 49% | 63% | 46% |  | 
CN1CN(C)c2nc3n(Cc4ccccc4)c(O)cc(=O)n3c2C1=O |  |  |  |  |  |  | inhibition in vivo at 50 mg/kg (Rattus norvegicus [13]): 0%
C#CCc1c(O)n(Cc2ccccc2)c2nc3c(n2c1=O)C(=O)N(C)CN3C | 6% | 35% | 21% | 13% | 36% |  | 
CC(C)=CCc1c(O)n(Cc2ccccc2)c2nc3c(n2c1=O)C(=O)N(C)CN3C |  |  |  |  |  |  | inhibition in vivo at 9 mg/kg (Rattus norvegicus [14]): 33%; inhibition in vivo at 27 mg/kg (Rattus norvegicus [15]): 92%; inhibition in vivo at 100 mg/kg (Rattus norvegicus [16]): 20%; ED50 [10]: 15 mg/kg; inhibition in vivo at 3 mg/kg (Rattus norvegicus [17]): 17%; inhibition in vivo at 27 mg/kg (Rattus norvegicus [18]): 54%; IC50 [19]: 37 µM and 200 µM; inhibition in vivo at 3 mg/kg (Rattus norvegicus [20]): 47%; IC50 (Cyclooxygenase): 6 µM; ED50 (Rattus norvegicus [21]): 6.02 mg/kg; inhibition in vivo at 9 mg/kg (Rattus norvegicus [22]): 65%
CN1CN(C)c2nc3n(Cc4ccc(F)cc4)c(O)cc(=O)n3c2C1=O | 9% |  |  |  |  | 22% | inhibition in vivo at 25 mg/kg (Rattus norvegicus [12]): 36%; inhibition in vivo at 50 mg/kg (Rattus norvegicus [23]): 37%; inhibition in vivo at 25 mg/kg (Rattus norvegicus [24]): 24%; inhibition in vivo at 50 mg/kg (Rattus norvegicus [25]): 46%; inhibition in vivo at 12.5 mg/kg (Rattus norvegicus [7]): 21%
CN1CN(C)c2nc3n(Cc4ccccc4)c(O)c(C4C=CCCC4)c(=O)n3c2C1=O (centres undefined) | 16% | 12% | 15% | 13% | 13% | 9% | inhibition in vivo at 12.5 mg/kg (Rattus norvegicus [7]): 6%
CC(C)=CCSc1cc(=O)n2c3c(nc2n1Cc1ccccc1)N(C)CN(C)C3=O |  | -16% | 8% |  |  |  | 
CN1CN(C)c2nc3n(Cc4ccccc4)c(O)c(C(=O)Nc4ccccc4)c(=O)n3c2C1=O |  |  |  | 23% | -21% |  | 
CN1CN(C)c2nc3n(Cc4ccccc4)c(=O)/c(=C\O)c(=O)n3c2C1=O | 34% |  |  | 32% | 6% |  | 
C=CCc1c(O)n(Cc2ccc(F)cc2)c2nc3c(n2c1=O)C(=O)N(C)CN3C | 40% |  |  | 49% | 10% |  | 
CCOC(=O)Cc1c(O)n(Cc2ccccc2)c2nc3c(n2c1=O)C(=O)N(C)CN3C | 14% | 18% | 20% |  |  |  | 
COc1ccc(Cn2c(O)c(CC=C(C)C)c(=O)n3c4c(nc23)N(C)CN(C)C4=O)cc1 |  | 45% | 69% |  |  | 40% | ED50 (Rattus norvegicus [9]): 14 mg/kg; inhibition in vivo at 12.5 mg/kg (Rattus norvegicus [7]): 63%
CC(C)CCc1c(O)n(Cc2ccccc2)c2nc3c(n2c1=O)C(=O)N(C)CN3C |  |  |  |  |  |  | inhibition in vivo at 45 mg/kg (Rattus norvegicus [26]): 23%; inhibition in vivo at 45 mg/kg (Rattus norvegicus [27]): 51%
Cn1c(=O)c2[nH]cnc2n(C)c1=O [AMINOPHYLLINE] |  |  |  |  |  |  | IC50 [19]: 30 µM
